Source: PubChem BioAssay (Sanford-Burnham Center for Chemical Genomics)
This is a sample that favours compounds with a hit; in the whole collection about 4.4% have one here.
EBI2 antag = antagonists of human EBI2 receptor | AID 651636 | 0.81% of 360,000 active | P32249 | inhibition, % at 5 µM | EBI2 beta-arrestin recruitment, luminescence, 7a,25-OHC stimulated; in the data active means inhibition above about 38%;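 further: enzyme fragment complementation signal reports receptor beta-arrestin coupling in cells; 0% = agonist plus DMSO wells and 100% = wells without agonist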
Target sequence (P32249 whole entry, looked up, the tested form may be a part): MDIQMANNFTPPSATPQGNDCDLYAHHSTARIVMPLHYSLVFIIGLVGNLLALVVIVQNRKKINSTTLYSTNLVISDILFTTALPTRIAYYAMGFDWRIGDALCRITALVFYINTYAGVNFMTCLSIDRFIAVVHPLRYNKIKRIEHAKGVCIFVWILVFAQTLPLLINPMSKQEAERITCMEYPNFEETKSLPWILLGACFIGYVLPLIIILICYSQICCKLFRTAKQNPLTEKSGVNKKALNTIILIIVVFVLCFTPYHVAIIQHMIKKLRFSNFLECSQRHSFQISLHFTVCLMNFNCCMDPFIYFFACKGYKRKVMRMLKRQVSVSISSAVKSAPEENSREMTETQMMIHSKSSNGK
SENP1 FRET inh = SENP1 (human) catalytic domain inhibition. Q9P0U3. recombinant SENP1 catalytic domain, CyPet-SUMO1-YPet FRET cleavage. inhibition, % at 10 µM. 0.21% of 360,000 active;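 active means inhibition at least 30% at 10 µM, raw YFP signal under a set limit, fluorescence ratio 0.5 to 1.5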;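 further: 0% = enzyme with DMSO and 100% = no enzyme wells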
Target sequence (Q9P0U3 419-644 limits assumed): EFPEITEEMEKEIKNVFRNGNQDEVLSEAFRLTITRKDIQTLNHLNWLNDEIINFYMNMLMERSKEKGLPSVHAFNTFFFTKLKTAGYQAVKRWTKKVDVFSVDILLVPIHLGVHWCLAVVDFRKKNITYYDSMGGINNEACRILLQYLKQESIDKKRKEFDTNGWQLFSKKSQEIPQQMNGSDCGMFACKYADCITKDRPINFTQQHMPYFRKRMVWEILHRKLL
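System: Recombinant human SENP1 catalytic domain, His6-tagged | Incubation: Enzyme reaction for 50 min at room temperature, dark | Medium: Tris pH 8 with BME, BSA, NP40 and catalase | Also added: 25 nM SUMO1 FRET substrate | Compound: 10 µM single point, 0.5% DMSO | Measured by: FRET fluorescence in CFP and YFP emission channels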
MPTP block = inhibitors of mitochondrial permeability transition pore | isolated mouse mitochondria, Ca2+ swelling absorbance, 30 min | inhibition, % at 10 µM | 1.4% of 360,000 active | AID 602449;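 active means inhibition of 50% or more, scaled per plate between neutral and stimulator controls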;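 further: 0% = DMSO wells given calcium and 100% = 1 mM EGTA wells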
GRIN3A LBD mod = modulators (binders) of human NR3A ligand-binding domain | 2.5% of 340,000 active | Tm shift relative to glycine control, % at 25 µM | AID 1259313 | NR3A LBD differential scanning fluorimetry, Tm shift; 0% = protein alone, 100% = glycine-bound protein;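 active means melting temperature shift of at least 10% of the positive control shift, at one fixed dose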
* hit, by the source's call; . = not tested or not shown.

SMILES	EBI2 antag	SENP1 FRET inh	MPTP block	GRIN3A LBD mod
CN(C)CCCN(CCCN(C)C)C(=S)Nc1ccc(S(=O)(=O)N2CCOCC2)cc1	-6.8	0.0	-0.6	-0.7
CCc1ccccc1N(CC(=O)Nc1cccnc1)S(=O)(=O)c1ccccc1	-6.7	-0.3	-0.1	11.7*
CCc1cccc2c(/C=N/NC(=O)c3cccc(S(=O)(=O)Nc4ccccc4Cl)c3)c[nH]c12	5.3	-1.3	-3.2	27.4*
COc1ccc(Cn2c(CO)cnc2SCC(=O)Nc2cccc(NC(C)=O)c2)cc1	-5.6	0.2	-0.7	0.4
COc1cc(C#N)c(NC(=O)CN2CCN(CCO)CC2)cc1OC	-5.2	-1.4	0.4	1.0
Cc1c(C(=O)Nc2ccc(OCc3ccccc3)cc2)cccc1[N+](=O)[O-]	8.1	0.7	0.6	-9.3
COc1cccc(N2CCN(C(=O)CCC(=O)c3ccc(Cl)s3)CC2)c1	0.9	0.7	0.1	1.8
CN(C)CCCNCCCNC(=O)/C(=N\O)c1ccccc1	2.5	-0.4	-0.6	-0.6
Cc1ccc(NC(=O)CNC(=O)c2ccc(OC(F)F)cc2)cc1S(=O)(=O)N1CCCCCC1	-13.6	0.0	1.1	11.9*
Cc1ccccc1-c1nnc(SCc2ccccc2F)o1	7.8	0.8	2.1	10.2*
O=C(CSc1nc2ccc(Cl)cc2[nH]1)Nc1ccc2c(c1)CCC2	8.1	1.6	34.2	20.7*
Oc1ccc(Cl)cc1C1=NNC(c2cc(Br)cc3c2OCOC3)C1 (stereo unspecified)	17.6	-0.2	3.1	-5.6
Cc1ccc(C(=O)N2CCN(c3ccc(NC(=O)c4cc(C)cc(C)c4)cc3)CC2)cc1	9.8	0.3	0.0	12.6*
Cc1cc(NC(=O)c2ccc(C)c([N+](=O)[O-])c2)no1	0.4	1.9	-0.2	-0.1
COc1ccccc1OCC(=O)N1CCN(C(=O)c2ccco2)CC1	-0.8	2.5	0.5	10.2*
O=C(Nc1cccnc1)c1cc2c(s1)-c1ccccc1OC2	2.5	-22.3	1.8	35.2*
Cc1ccc(N2C(=O)[C@@H]3C(c4cccnc4)=NO[C@@H]3C2=O)cc1	-0.9	-0.1	4.5	-0.7
CCc1csc(CNC(=O)C2CCC(=O)N(Cc3cccc(F)c3)C2)n1 (stereo unspecified)	3.4	0.8	-0.7	13.1*
O=C(COc1ccc2ccccc2c1)N1CCCC1	33.1	-2.8	-1.2	-1.4
O=C(NCCCc1ccccc1)N1CCOCC1	-4.6	1.7	0.1	1.1
Cc1cc(C)nc(NS(=O)(=O)c2ccc(NC(=O)Nc3ccccc3)cc2)n1	1.3	1.0	1.3	18.6*
Cc1ccc(S(=O)(=O)Nc2ccc(-c3nnc(SCc4ccccc4Cl)o3)cc2)cc1	6.4	1.7	9.8	26.4*
Cc1cccc(C(C)C)c1NC(=O)COC(=O)c1cccc(S(=O)(=O)N2CCc3ccccc3C2)c1	14.9	0.6	5.0	21.7*
O=C(Nc1ccccc1)Nc1nnc(-c2ccccc2)s1	1.3	-1.1	21.9	6.8
CCCCCCCCCCNC(=O)C(=O)Nc1ccccn1	-5.9	1.4	0.9	12.2*
SMILES	EBI2 antag	SENP1 FRET inh	MPTP block	GRIN3A LBD mod
CCOCCCNC(=O)C1(O)c2cc(Br)ccc2NC(=O)N1c1cccc(OC)c1 (stereo unspecified)	-0.4	0.8	0.6	-1.0
Cc1ccc(S(=O)(=O)C2(C(=O)NC3CCCCC3)CC2)cc1	-4.0	2.6	-0.4	25.7*
O=C(Nc1ccccc1)C1C2CCC3C(CCC21)C3(Cl)Cl (stereo unspecified)	11.5	1.2	1.1	-1.5
S=C(NCCCn1ccnc1)Nc1cccc(Cl)c1	4.2	-0.5	0.9	-2.0
O=C(NC(=S)Nc1ccc(NC(=O)c2cccs2)cc1)c1cc2ccccc2o1	7.2	-0.2	2.3	29.3*
CC(C)C[C@H]1CN=C(Nc2ccccc2)N1CCc1ccc(F)cc1	-22.1	2.3	0.8	-3.4
Cc1ccc(C2CC(c3ccccc3)=NN2C(=O)CSc2nnc(-c3ccncc3)n2C)o1 (stereo unspecified)	1.1	-0.1	0.9	7.1
CCOC(=O)C1CCCN(S(=O)(=O)c2ccc(C)cc2)C1 (stereo unspecified)	-5.3	1.0	0.7	-0.3
CCNC(=S)Nc1ccc(C)c(S(=O)(=O)Nc2ccccc2OC)c1	-3.6	1.5	2.7	-0.2
CCN1C(=O)C(CC(=O)Nc2ccc(Br)cc2)N(CCCc2ccccc2)C1=S (stereo unspecified)	5.1	-1.0	13.7	16.0*
Cc1cccc2sc(N(CCN(C)C)C(=O)c3cc(Cl)sc3Cl)nc12	-0.4	-0.1	0.6	10.7*
Cc1ccc2nc(-c3ccc(NC(=S)NCCC(C)C)cc3)sc2c1	-10.2	-77.3	3.6	23.7*
O=C(COc1ccc(-c2ccccc2)cc1)N1CCN(C(=O)c2cccnc2)CC1	2.3	2.6	-2.9	12.2*
O=C(COC(=O)Cc1c(Cl)cccc1Cl)NCC1CCCO1 (stereo unspecified)	0.2	0.7	-0.7	-0.4
C[C@@H]1COC(=O)[C@H](CC(=O)OC(C)(C)C)C/C=C\C[C@@H](CC(=O)N(CCO)Cc2ccccc2)C(=O)N1	-0.7	1.1	0.2	-0.2
Cc1cc(C)nc(Nc2ncc(O)n2-c2ccc(Br)cc2)n1	-20.7	0.4	-0.9	-2.9
COC(=O)/C(=C/c1c[nH]c2ccccc12)NC(C)=O	0.1	-3.0	0.9	-2.5
COC(=O)/C(=C/c1c[nH]c2ccccc12)[N+](=O)[O-]	-3.6	-2.8	2.0	15.7*
COc1ccc(-c2cc(-c3ccccc3)nc(SCC(=O)Nc3ncc(C)s3)c2C#N)cc1	12.4	2.1	5.7	20.5*
CCOc1ccc(S(=O)(=O)N2CCOCC2)cc1NC(=O)CSCC(=O)Nc1ccc(C)cc1	-0.6	1.0	-0.9	11.1*
Cn1ncc2c(Nc3ccccc3Br)ncnc21	2.1	2.9	-5.6	14.0*
CN(Cc1c(C(=O)N/N=C/c2cccc(F)c2)nnn1-c1nonc1N)c1ccccc1	0.2	3.5	0.7	36.8*
O=c1c(-c2c(O)cc(O)c3c(=O)cc(-c4ccc(O)cc4)oc23)c(-c2ccc(O)cc2)oc2cc(O)cc(O)c12	-5.6	-13.4	6.7	26.6*
Cc1ccc(Nc2nc3ccccc3o2)cc1F	-12.8	-0.5	2.3	12.1*
COc1ccc(CNC(=O)CN2C(=O)NC3(CCCCCCC3)C2=O)cc1	2.4	0.3	1.2	0.4
SMILES	EBI2 antag	SENP1 FRET inh	MPTP block	GRIN3A LBD mod
COc1ccc(C(=O)Nc2ccc(OC)c([N+](=O)[O-])c2)cc1Br	-0.5	1.4	7.5	30.4*
O=C(NC(=S)NC1CCCCC1)c1ccccc1[N+](=O)[O-]	9.4	2.7	1.4	17.8*
Cc1cc(C(=O)N/N=C/c2ccc(-c3cccc(Cl)c3)o2)n[nH]1	2.9	-1.5	3.5	16.2*
O=C(Nc1cccc2ncccc12)c1ccc(F)cc1	-0.4	0.3	1.1	11.6*
N#CC(C#N)=C1c2cc(S(=O)(=O)NCCO)ccc2-c2ccc(S(=O)(=O)NCCO)cc21	-7.2	32.9*	4.7	0.1
CCOC(=O)Cc1nnc(Nc2ccc(C)cc2C)c2ccccc12	-10.0	-0.2	-0.5	1.9
